Reference: ChEMBL document CHEMBL2021916, “Aflaquinolones A-G: secondary metabolites from marine and fungicolous isolates of Aspergillus spp” (J Nat Prod, 2012)
pIC50: −log10 of the molar value.

Assays:
B16-F10 = assay: Cytotoxicity against mouse B16F10 cells after 48 hrs by EZ-CyTox enhanced cell viability assay; type: functional, cell-based; conditions: B16-F10, 48 h
How it was run: (§1)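 Seeding densities: K562 3 × 10⁴, B16F10 3 × 10³, HL-60 1 × 10⁵, MDA-MB-231 5 × 10³ and Hep3B 5 × 10³ cells per well. Cells were exposed for 48 h to test compounds supplied as DMSO solutions. Viability was read with the EZ-CyTox enhanced cell viability kit as absorbance at 450 nm.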

HL-60 = assay: Cytotoxicity against human HL60 cells after 48 hrs by EZ-CyTox enhanced cell viability assay; type: functional, cell-based; conditions: HL-60, 48 h; how it was run: as §1
MDA-MB-231 = assay: Cytotoxicity against human MDA-MB-231 cells after 48 hrs by EZ-CyTox enhanced cell viability assay; type: functional, cell-based; conditions: MDA-MB-231, 48 h; how it was run: as §1
[1] = Cytotoxicity against human Hep3B cells after 48 hrs by EZ-CyTox enhanced cell viability assay; type: functional, cell-based, Hep 3B2; how it was run: as §1
K562 = assay: Cytotoxicity against human K562 cells after 48 hrs by EZ-CyTox enhanced cell viability assay; type: functional, cell-based; conditions: K562, 48 h; how it was run: as §1

Measured: pIC50

CO[C@@H]1C(=O)Nc2ccc(/C=C/[C@]3(C)CCC(=O)[C@@H](C)C3)c(O)c2[C@@]1(O)c1ccccc1 [AFLAQUINOLONE A]
< 4.10: all assays above

CO[C@@H]1C(=O)Nc2ccc(/C=C/[C@]3(C)CC[C@@H](O)[C@@H](C)C3)c(O)c2[C@@]1(O)c1ccccc1 [AFLAQUINOLONE B]
< 4.10: all assays above

CO[C@@H]1C(=O)Nc2ccc(/C=C/[C@@]3(C)CCC(=O)[C@H](C)C3)c(O)c2[C@@]1(O)c1ccccc1 [AFLAQUINOLONE C]
< 4.10: all assays above

CO[C@@H]1C(=O)Nc2cccc(O)c2[C@@]1(O)c1ccccc1 [AFLAQUINOLONE E]
< 4.10: all assays above

O=C1Nc2ccccc2[C@@](O)(c2ccccc2)[C@@H]1O [AFLAQUINOLONE F]
< 4.10: all assays above

O=C1Nc2ccccc2[C@@](O)(c2ccccc2)[C@H]1O [AFLAQUINOLONE G]
< 4.10: all assays above
